Experimental findings from ChEMBL document CHEMBL4715832, “Isoquinoline-based biaryls as a robust scaffold for microtubule inhibitors” (Eur J Med Chem, 2020) are described below.

Series [1] deals with HeLa. The series is described as follows: Antiproliferative activity against human HeLa cells assessed as reduction in cell growth after 48 hrs by resazurin dye based fluorescence assay. The series is classed as functional. In outline:
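HeLa cells grown in DMEM with 10% FCS and penicillin/streptomycin, 37 °C, 5% CO2. Seeded 5,000 cells/well, treated 24 h later with DMSO 1% final, then incubated 48 h. Resazurin reduction to resorufin measured over 3 h at 37 °C by fluorescence (ex 544/em 590 nm). Normalised to cosolvent control (100%) and cell-free wells (0%). Means of at least three independent experiments.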

A short description of series [2]: Solubility of compound. The series is classed as physicochemical.
For series [3], the system named is HeLa. The series is described as follows: Induction of microtubule network depolymerization in human HeLa cells after 24 hrs by immunofluorescence staining based confocal microscopic analysis. The series is classed as cell-based. In outline: (§1)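 HeLa cells seeded on glass coverslips (50,000 cells/well), allowed to adhere 18 h, then treated 24 h. Fixed with 0.5% glutaraldehyde, quenched with 0.1% NaBH4, blocked with PBS + 10% FCS. Stained with rabbit anti-alpha-tubulin (1:400, 1 h), then Alexa Fluor 488 anti-rabbit secondary, with DAPI nuclear counterstain. Imaged by confocal microscopy, including z-stack projections.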

In series [4] the test system is HeLa. In words: Induction of microtubule network depolymerization in human HeLa cells at 15 uM after 24 hrs by immunofluorescence staining based confocal microscopic analysis. The series is classed as cell-based. In outline:
as §1

Series [5] has as its system HL-60. In words: Antiproliferative activity against human HL-60 cells assessed as reduction in cell growth after 24 hrs by MTT assay. The series is classed as functional, cell-based. Conditions: HL-60, 24 h. In outline:
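HL-60 cells grown in RPMI 1640 with 10% FCS, no antibiotics, 37 °C, 5% CO2. Seeded 9,000 cells/well, treated 24 h later with DMSO cosolvent at 1% final. After 24 h, MTT 0.5 mg/mL for 2 h, absorbance read. Normalised to cosolvent control (100%) and Triton X-100-treated cells (0%). Means of at least three independent experiments.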

A short description of series [6]: Stability in human liver microsomes assessed as parent compound remaining at 2 uM measured immediately in presence of cofactor. The series is classed as ADME, Microsome. Conditions: read-out: Stabilty. (Liver microsomes are vesicles of endoplasmic reticulum, rich in cytochrome P450 enzymes.)
Series [7] can be described thus: Stability in human liver microsomes assessed as parent compound remaining at 2 uM measured after 10 mins in presence of cofactor. The series is classed as ADME, Microsome. The conditions noted are these: read-out: Stabilty.
The nature of series [8]: Stability in human liver microsomes assessed as parent compound remaining at 2 uM measured after 20 mins in presence of cofactor. The series is classed as ADME, Microsome. Conditions: read-out: Stabilty.
A short description of series [9]: Stability in human liver microsomes assessed as parent compound remaining at 2 uM measured after 30 mins in presence of cofactor. The series is classed as ADME, Microsome. Conditions: read-out: Stabilty.
The nature of series [10]: Stability in human liver microsomes assessed as parent compound remaining at 2 uM measured after 40 mins in presence of cofactor. The series is classed as ADME, Microsome. The conditions noted are these: read-out: Stabilty.
Series [11] can be described thus: Half life in human liver microsomes at 2 uM. The series is classed as ADME, Microsome.
The nature of series [12]: Stability in human liver microsomes assessed as parent compound remaining at 2 uM measured immediately in absence of cofactor. The series is classed as ADME, Microsome. Conditions: read-out: Stabilty.
Series [13] can be described thus: Stability in human liver microsomes assessed as parent compound remaining at 2 uM measured after 40 mins in absence of cofactor. The series is classed as ADME, Microsome. The conditions noted are these: read-out: Stabilty.
Series [14] addresses T1, CYP1A2 (Homo sapiens, UniProt P05177).
T1 sequence (P05177 whole entry): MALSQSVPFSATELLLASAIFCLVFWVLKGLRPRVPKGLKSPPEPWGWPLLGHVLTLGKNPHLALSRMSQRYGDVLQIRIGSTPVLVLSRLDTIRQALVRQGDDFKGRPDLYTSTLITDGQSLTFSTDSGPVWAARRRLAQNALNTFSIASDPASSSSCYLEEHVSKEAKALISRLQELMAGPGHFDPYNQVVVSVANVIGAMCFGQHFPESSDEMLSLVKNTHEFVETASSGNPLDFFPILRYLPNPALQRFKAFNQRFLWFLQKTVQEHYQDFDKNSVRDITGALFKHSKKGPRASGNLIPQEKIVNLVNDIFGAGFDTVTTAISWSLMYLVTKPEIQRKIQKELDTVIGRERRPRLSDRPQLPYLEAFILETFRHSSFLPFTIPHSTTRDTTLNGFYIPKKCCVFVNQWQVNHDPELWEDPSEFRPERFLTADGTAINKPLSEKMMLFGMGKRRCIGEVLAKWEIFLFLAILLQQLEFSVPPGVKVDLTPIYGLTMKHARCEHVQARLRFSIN
In words: Inhibition of human CYP1A2 at 10 uM relative to control. The series is classed as ADME. In outline:
(§2)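 Inhibition measured against five human cytochrome P450 isoforms, with test compound at 10 µM, applied as the dephosphorylated phenol.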

The target in series [15] is CYP2D6 (Homo sapiens, UniProt P10635). In words: Inhibition of human CYP2D6 at 10 uM relative to control. The series is classed as ADME. In outline:
as §2

Series [16] has as its target CYP2C9 (Homo sapiens, UniProt P11712). In words: Inhibition of human CYP2C9 at 10 uM relative to control. The series is classed as ADME. In outline: as §2
Series [17] concerns the target CYP2C19 (Homo sapiens, UniProt P33261). In words: Inhibition of human CYP2C19 at 10 uM relative to control. The series is classed as ADME. In short, it runs like this: as §2
The target in series [18] is CYP3A4 (Homo sapiens, UniProt P08684). In words: Inhibition of human CYP3A4 at 10 uM relative to control. The series is classed as ADME. In short, it runs like this: as §2
Chain of CYP3A4 (P08684 whole entry): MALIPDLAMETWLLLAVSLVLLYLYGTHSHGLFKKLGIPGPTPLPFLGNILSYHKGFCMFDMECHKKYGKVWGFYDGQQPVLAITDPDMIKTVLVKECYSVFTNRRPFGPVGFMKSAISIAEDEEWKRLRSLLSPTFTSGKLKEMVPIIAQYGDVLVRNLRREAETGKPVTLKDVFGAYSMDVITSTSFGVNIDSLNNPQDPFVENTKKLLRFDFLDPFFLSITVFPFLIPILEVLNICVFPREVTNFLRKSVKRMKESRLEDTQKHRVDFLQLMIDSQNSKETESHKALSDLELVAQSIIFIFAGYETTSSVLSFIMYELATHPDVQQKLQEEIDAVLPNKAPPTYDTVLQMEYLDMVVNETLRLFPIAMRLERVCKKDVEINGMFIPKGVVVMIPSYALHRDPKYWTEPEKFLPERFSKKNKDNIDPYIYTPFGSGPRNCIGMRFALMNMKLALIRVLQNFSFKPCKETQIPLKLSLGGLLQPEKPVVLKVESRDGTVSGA
Series [19] concerns the target T2, hERG (KCNH2) (Homo sapiens, UniProt Q12809). In words: Inhibition of human ERG at 25 uM by fluorescence polarization assay relative to control. In outline:
(§3)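 hERG channel inhibition measured with a fluorescence polarisation reporter assay, applied to the dephosphorylated phenol.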
On the technique in general: Fluorescence polarisation rises when a labelled molecule tumbles more slowly, as on binding a larger partner.

The target in series [20] is T2, hERG (KCNH2). In words: Inhibition of human ERG at 5 uM by fluorescence polarization assay relative to control. In outline:
as §3

Series [21] addresses T2, hERG (KCNH2). In words: Inhibition of human ERG at 1 uM by fluorescence polarization assay relative to control. In outline:
as §3

Series [22] relates to liver microsomes (Mus musculus). The series is described as follows: Half life in mouse liver microsomes at 2 uM.
Series [23] has the same test system. In words: Stability in mouse liver microsomes assessed as parent compound remaining at 2 uM measured immediately in absence of cofactor. The conditions noted are these: read-out: Stabilty.
For series [24] the test system is unchanged. The series is described as follows: Stability in mouse liver microsomes assessed as parent compound remaining at 2 uM measured immediately in presence of cofactor. Conditions: read-out: Stabilty.
Series [25] has the same test system. The series is described as follows: Stability in mouse liver microsomes assessed as parent compound remaining at 2 uM measured after 40 mins in absence of cofactor. The conditions noted are these: read-out: Stabilty.
Series [26] shares this test system. The series is described as follows: Stability in mouse liver microsomes assessed as parent compound remaining at 2 uM measured after 10 mins in presence of cofactor. Conditions: read-out: Stabilty.
For series [27] the test system is unchanged. The series is described as follows: Stability in mouse liver microsomes assessed as parent compound remaining at 2 uM measured after 20 mins in presence of cofactor. Conditions: read-out: Stabilty.
Series [28] shares this test system. The series is described as follows: Stability in mouse liver microsomes assessed as parent compound remaining at 2 uM measured after 30 mins in presence of cofactor. The conditions noted are these: read-out: Stabilty.
Series [29] shares this test system. The series is described as follows: Stability in mouse liver microsomes assessed as parent compound remaining at 2 uM measured after 40 mins in presence of cofactor. Conditions: read-out: Stabilty.
For series [30], the species on record is Homo sapiens. In words: Inhibition of porcine tubulin polymerization at 16 uM preincubated for 10 mins followed by GTP addition by turbidimetric method. In short, it runs like this:
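Purified porcine brain tubulin (99% purity) pre-incubated 10 min at 37 °C with compound at 16 µM in buffer containing 3% DMSO and 10% glycerol. Polymerisation started at time zero by adding GTP to 1 mM. Absorbance at 340 nm followed over time at 37 °C as the turbidity read-out.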

Structures are written as SMILES. Calls of active or inactive are those of the source. No cut-off for these calls is given here. Bounds are passed on as bounds.

T2 sequence (Q12809 whole entry): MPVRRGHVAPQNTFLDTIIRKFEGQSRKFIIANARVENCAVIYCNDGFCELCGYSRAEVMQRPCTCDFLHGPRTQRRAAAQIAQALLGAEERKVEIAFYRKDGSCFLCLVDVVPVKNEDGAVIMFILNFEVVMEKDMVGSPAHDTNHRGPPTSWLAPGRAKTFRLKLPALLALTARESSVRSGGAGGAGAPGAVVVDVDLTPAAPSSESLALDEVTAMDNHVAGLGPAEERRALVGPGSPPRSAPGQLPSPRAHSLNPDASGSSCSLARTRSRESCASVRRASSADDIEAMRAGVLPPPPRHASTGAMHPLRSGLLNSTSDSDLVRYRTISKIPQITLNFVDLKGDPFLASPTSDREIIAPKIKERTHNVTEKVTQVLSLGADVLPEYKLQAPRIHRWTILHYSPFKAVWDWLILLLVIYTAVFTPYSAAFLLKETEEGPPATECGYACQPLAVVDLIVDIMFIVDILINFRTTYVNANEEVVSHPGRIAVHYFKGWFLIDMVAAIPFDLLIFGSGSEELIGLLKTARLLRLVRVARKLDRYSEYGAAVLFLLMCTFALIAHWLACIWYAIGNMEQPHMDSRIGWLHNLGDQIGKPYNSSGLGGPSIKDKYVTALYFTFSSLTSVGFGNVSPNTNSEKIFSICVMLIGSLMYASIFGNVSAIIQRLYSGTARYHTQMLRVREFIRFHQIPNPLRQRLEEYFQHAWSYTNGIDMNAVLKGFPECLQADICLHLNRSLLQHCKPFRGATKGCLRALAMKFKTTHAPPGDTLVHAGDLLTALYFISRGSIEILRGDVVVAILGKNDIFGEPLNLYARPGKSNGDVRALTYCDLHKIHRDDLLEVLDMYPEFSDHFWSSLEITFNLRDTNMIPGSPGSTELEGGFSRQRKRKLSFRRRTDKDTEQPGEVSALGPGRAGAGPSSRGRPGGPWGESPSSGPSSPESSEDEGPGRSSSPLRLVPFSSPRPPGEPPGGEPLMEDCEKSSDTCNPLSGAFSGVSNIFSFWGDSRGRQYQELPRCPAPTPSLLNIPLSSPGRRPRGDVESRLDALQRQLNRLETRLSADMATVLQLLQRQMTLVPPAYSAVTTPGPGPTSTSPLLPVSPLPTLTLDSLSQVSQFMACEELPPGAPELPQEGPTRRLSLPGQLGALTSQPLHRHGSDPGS
Chain of CYP2D6 (P10635 whole entry): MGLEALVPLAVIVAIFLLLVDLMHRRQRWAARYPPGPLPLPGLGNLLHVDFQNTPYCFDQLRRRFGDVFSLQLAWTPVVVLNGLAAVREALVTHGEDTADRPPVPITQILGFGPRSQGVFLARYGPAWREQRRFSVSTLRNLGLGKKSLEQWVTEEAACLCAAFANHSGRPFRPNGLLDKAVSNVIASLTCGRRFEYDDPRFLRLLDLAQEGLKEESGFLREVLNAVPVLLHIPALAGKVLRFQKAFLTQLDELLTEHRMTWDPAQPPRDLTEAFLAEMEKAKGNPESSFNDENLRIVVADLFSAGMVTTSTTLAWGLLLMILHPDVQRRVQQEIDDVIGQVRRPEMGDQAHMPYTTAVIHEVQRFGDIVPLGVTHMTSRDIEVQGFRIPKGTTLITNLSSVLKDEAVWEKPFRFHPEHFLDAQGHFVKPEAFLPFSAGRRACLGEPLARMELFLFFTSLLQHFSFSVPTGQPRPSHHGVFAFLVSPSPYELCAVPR
Chain of CYP2C9 (P11712 whole entry): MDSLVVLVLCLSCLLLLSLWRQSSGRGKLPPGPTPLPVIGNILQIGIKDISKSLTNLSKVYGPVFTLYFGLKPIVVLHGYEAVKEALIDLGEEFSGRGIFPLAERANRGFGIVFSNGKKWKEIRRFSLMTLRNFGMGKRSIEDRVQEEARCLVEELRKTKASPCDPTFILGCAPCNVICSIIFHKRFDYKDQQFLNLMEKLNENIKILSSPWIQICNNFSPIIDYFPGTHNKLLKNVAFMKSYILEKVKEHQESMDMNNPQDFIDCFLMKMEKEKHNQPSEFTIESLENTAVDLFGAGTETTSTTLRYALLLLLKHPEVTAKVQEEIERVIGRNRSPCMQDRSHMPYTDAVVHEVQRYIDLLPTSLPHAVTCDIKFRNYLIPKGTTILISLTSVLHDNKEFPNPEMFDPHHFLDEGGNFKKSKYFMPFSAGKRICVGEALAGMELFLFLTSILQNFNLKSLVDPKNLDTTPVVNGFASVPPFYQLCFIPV
Chain of CYP2C19 (P33261 whole entry): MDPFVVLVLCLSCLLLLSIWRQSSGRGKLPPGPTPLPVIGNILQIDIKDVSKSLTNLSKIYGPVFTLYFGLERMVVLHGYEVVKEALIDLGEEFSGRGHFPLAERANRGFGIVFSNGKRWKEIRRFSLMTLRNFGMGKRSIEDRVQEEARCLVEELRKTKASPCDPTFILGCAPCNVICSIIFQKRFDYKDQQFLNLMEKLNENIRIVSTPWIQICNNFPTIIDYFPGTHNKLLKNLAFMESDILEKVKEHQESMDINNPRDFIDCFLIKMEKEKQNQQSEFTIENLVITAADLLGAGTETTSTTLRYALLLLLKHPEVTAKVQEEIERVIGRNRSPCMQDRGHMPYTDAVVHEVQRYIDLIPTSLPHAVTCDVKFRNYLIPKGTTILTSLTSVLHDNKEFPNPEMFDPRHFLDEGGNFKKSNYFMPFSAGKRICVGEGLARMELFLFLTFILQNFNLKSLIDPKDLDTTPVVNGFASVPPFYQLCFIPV

One may read the EC50 as the midpoint of the concentration-response curve. Turning to `COc1cc(-c2nccc3cc4c(cc23)OCO4)cc(OC)c1OC`, the EC50 in series [1] was greater than 20 µM. In addition, the solubility result in [2] is given as “Insoluble”. The outcome in [3] and in series [4] was inactive.

Broadly, the half-life is the time in which the quantity being followed falls by half. A word on the inhibition: it is the drop in the measured response relative to a control, in per cent. In the case of `COc1cc2c(-c3cc(OC)c(OC)c(OC)c3)nccc2cc1O`, the Activity entry in series [1] was “Dose-dependent effect”. Besides, the figures for the EC50 in series [1] and in series [5] were 0.12 µM and 0.34 µM, respectively. Further, the remaining at 0 min, 2 µM in series [6], in series [12], in [23] and in [24] was 100% in each case. Besides, the remaining at 10 min, 2 µM in series [7] is 99%; in series [26], 93%. In addition, the remaining at 20 min, 2 µM in [8] stood at 84%; in [27], 82%. Besides, the results for the remaining at 0.5 h, 2 µM in series [9] and in series [28] were 75% and 73%, respectively. Further, the remaining at 40 min, 2 µM in series [10] was determined as 69%; in [13] it was 98%; in series [25], 105%; in series [29], 67%. In addition, the half-life at 2 µM in series [11] is 1.13 h; in series [22], 1.12 h. In addition, the inhibition at 10 µM was -4% in [14]; 19% in series [15]; 16% in [16]; -49% in series [17]; 13% in series [18]. Besides, in series [19], the inhibition at 25 µM is -5%. In addition, the inhibition at 5 µM in series [20] is -18%. The inhibition at 1 µM in series [21] was -3%.

For `COc1cc(-c2nccc3c(OC)c(OC)c(OC)cc23)ccc1O`, the EC50 in [1] was 50 µM.

In the case of `COc1ccc2ccnc(-c3cc(OC)c(OC)c(OC)c3)c2c1`, the Activity result in [1] and in series [3] was “Dose-dependent effect” each time. The EC50 in series [1] was 0.18 µM.

Turning to `COc1ccc(C(=O)c2nccc3c(OC)c(OC)c(OC)cc23)cc1`, the EC50 in [1] was greater than 80 µM.

Take `COc1cc(-c2nccc3c(OC)c(OC)c(OC)cc23)ccc1OP(=O)(O)O`: the EC50 in [1] and in series [5] was greater than 100 µM each time.

As for `COc1cc2c(c(OC)c1OC)-c1ccc(OC)c(=O)cc1[C@@H](NC(C)=O)CC2`, the inhibition entry in [30] is “Active”.
